Laboratory results from ChEMBL document CHEMBL3407439, “A facile and novel synthesis of N(2)-, C(6)-substituted pyrazolo[3,4-d]pyrimidine-4 carboxylate derivatives as adenosine receptor antagonists” (Eur J Med Chem, 2015).

Tests used:
[1] = target: T1, Adenosine receptor A1 (Homo sapiens, UniProt P30542); test: Displacement of [3H]CCPA from human adenosine A1 receptor expressed in CHO cells by Top Count analysis; assay type: cell-based
T1 sequence (P30542 whole entry): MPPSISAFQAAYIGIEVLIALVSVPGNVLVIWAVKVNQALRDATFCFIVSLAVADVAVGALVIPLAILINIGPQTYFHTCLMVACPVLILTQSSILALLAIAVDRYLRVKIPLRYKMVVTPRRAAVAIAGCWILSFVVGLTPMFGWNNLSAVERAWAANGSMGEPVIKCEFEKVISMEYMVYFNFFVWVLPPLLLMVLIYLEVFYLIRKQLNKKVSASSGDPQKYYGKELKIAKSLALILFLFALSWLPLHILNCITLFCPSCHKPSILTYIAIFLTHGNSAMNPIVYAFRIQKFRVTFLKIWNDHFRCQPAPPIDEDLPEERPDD
Method in brief: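 Tritiated-radioligand competition binding at hA1 receptor, 3 h at room temperature; nonspecific binding with 1 mM theophylline. Separation by GF/B glass-fibre filtration, filter radioactivity counted by scintillation (57% efficiency). Ki from competition curves by nonlinear curve fitting.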

[2] = target: T2, Adenosine receptor A2b (Homo sapiens, UniProt P29275); test: Antagonist activity at human adenosine A2B receptor expressed in CHO cells assessed as inhibition of NECA-induced adenylyl cyclase activity; assay type: functional, cell-based
T2 sequence (P29275 whole entry): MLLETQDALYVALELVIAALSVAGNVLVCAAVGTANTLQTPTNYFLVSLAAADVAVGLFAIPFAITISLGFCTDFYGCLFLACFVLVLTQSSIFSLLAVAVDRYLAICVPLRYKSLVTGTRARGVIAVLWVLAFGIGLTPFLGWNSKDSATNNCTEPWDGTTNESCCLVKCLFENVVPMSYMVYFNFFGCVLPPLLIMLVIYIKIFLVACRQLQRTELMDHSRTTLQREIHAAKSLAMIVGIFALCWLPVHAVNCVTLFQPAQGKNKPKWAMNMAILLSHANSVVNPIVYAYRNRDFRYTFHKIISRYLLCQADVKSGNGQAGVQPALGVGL
Method in brief: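 Membranes from CHO cells transfected with hA2B receptor incubated 20 min with 100 nM NECA, 150,000 cpm [α-32P]ATP and varying antagonist concentrations, in mixture lacking EGTA and NaCl. Ki derived from concentration-dependent inhibition of NECA-stimulated adenylyl cyclase activity; n = 3–6.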

[3] = target: Adenosine receptor A2a (Homo sapiens, UniProt P29274); test: Displacement of [3H]NECA from human adenosine A2A receptor expressed in CHO cells by Top Count analysis; assay type: cell-based
[4] = target: T3, Adenosine receptor A3 (Homo sapiens, UniProt P0DMS8); test: Displacement of [3H]HEMADO from human adenosine A3 receptor expressed in CHO cells by Top Count analysis; assay type: cell-based
T3 sequence (P0DMS8 whole entry): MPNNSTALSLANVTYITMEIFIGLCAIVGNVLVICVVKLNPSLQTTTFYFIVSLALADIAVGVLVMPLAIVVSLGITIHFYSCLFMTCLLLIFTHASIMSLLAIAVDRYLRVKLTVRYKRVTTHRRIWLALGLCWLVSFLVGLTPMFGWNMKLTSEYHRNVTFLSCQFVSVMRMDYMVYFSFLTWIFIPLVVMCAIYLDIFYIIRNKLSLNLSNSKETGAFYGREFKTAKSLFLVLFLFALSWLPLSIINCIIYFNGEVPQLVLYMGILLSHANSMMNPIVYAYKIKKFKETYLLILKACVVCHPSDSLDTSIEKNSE
Method in brief: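 Competition against [3H]HEMADO binding at hA3 receptor in CHO cells, 3 h at room temperature; nonspecific binding defined with 100 µM R-PIA.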

[5] = organism: Homo sapiens; test: Selectivity ratio of Ki for human adenosine A2A receptor to Ki for human adenosine A3 receptor
[6] = target: Adenosine receptors; A1 & A3 (Homo sapiens) (UniProt P30542+P0DMS8); test: Selectivity ratio of Ki for human adenosine A1 receptor to Ki for human adenosine A3 receptor

Chain of Adenosine receptor A2a (P29274 whole entry): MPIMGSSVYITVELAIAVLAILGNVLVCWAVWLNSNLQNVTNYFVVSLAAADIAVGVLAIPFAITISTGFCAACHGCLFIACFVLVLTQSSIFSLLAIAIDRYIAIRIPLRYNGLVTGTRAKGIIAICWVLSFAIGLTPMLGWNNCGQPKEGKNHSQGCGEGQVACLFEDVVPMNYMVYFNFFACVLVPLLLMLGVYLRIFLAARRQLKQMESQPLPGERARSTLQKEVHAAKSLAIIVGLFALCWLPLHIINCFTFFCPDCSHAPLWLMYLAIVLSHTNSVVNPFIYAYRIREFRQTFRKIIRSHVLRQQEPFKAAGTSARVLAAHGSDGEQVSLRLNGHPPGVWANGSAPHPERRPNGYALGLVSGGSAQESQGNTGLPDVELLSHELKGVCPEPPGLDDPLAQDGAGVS

SMILES | Ki [1] [µM] | Ki [2] [µM] | Ki [3] [µM] | Ki [4] [µM] | Ratio Ki [5] | Ratio Ki [6]
CCOC(=O)c1nc(N(C(=O)c2ccccc2)C(=O)c2ccccc2)nc2nn(C)cc12 | > 100 | > 20 | > 100 | > 100 | – | –
CCOC(=O)c1nc(NC(=O)c2ccccc2)nc2nn(C)cc12 | 14 | > 20 | 16.1 | > 100 | < 0.16 | < 0.14
CCOC(=O)c1nc(NC(=O)c2ccc(C(F)(F)F)cc2)nc2nn(C)cc12 | > 100 | > 20 | > 100 | > 100 | – | –
CCOC(=O)c1nc(NC(=O)c2ccc(C(F)(F)F)cc2)nc2nn(C(C)C)cc12 | > 100 | > 20 | > 100 | > 100 | – | –
CC(C)n1cc2c(C(N)=O)nc(N)nc2n1 | 8.2 | > 20 | 9.2 | > 100 | – | –
Cn1cc2c(C(N)=O)nc(N)nc2n1 | 10.2 | > 20 | 3 | > 100 | – | –
CC(C)(C)Cn1cc2c(C(N)=O)nc(N)nc2n1 | > 90 | > 20 | > 80 | 19.7 | > 4.1 | > 4.6
CCOC(=O)c1nc(N(C(=O)c2ccccc2)C(=O)c2ccccc2)nc2nn(C(C)C)cc12 | 17.7 | > 20 | > 100 | 5.4 | > 18.5 | 3.2
CCOC(=O)c1nc(NC(=O)c2ccc(C)cc2)nc2nn(C)cc12 | > 100 | > 20 | 11.8 | 100 | 0.12 | > 1
CCOC(=O)c1nc(NC(=O)Cc2ccccc2)nc2nn(C)cc12 | 5.9 | > 20 | 7.3 | 14.6 | 0.5 | 0.4
CCOC(=O)c1nc(N)nc2nn(C)cc12 | 8.8 | > 20 | 2 | 0.9 | 2.2 | 9.7
NC(=O)c1nc(N)nc2nn(CCc3ccccc3)cc12 | 40.2 | > 20 | 15.7 | 32.9 | 0.47 | 1.2
CCOC(=O)c1nc(N(C(=O)c2ccc(Br)cc2)C(=O)c2ccc(Br)cc2)nc2nn(C)cc12 | > 100 | > 20 | > 100 | 2.9 | > 34 | > 34
CCOC(=O)c1nc(NC(=O)c2ccccc2)nc2nn(CCc3ccccc3)cc12 | 5.1 | > 10 | 3.7 | 12.2 | 0.3 | 0.41
CCOC(=O)c1nc(N(C(=O)c2ccccc2)C(=O)c2ccccc2)nc2nn(CCc3ccccc3)cc12 | > 100 | > 20 | > 100 | > 100 | – | –
CCOC(=O)c1nc(NC(=O)c2ccc(F)cc2)nc2nn(C)cc12 | > 100 | > 20 | 11.5 | > 100 | < 0.14 | –
CCOC(=O)c1nc(N(C(=O)c2ccc(F)c(F)c2)C(=O)c2ccc(F)c(F)c2)nc2nn(C)cc12 | > 100 | > 20 | > 100 | > 100 | – | –
CCOC(=O)c1nc(NC(=O)c2ccc(C)cc2)nc2nn(CCc3ccccc3)cc12 | > 100 | > 20 | 6 | 3 | 2 | > 33
CCOC(=O)c1nc(NC(=O)c2ccc(Cl)c(Cl)c2)nc2nn(CCc3ccccc3)cc12 | > 100 | > 20 | > 100 | 2.2 | > 46 | > 46

More lines, now with the values ahead:

Ki [1] [µM] | Ki [2] [µM] | Ki [3] [µM] | Ki [4] [µM] | Ratio Ki [5] | Ratio Ki [6] | SMILES
2.6 | > 20 | 4.2 | 3.6 | 1.2 | 0.72 | CCOC(=O)c1nc(NC(=O)c2ccc(Br)cc2)nc2nn(CCc3ccccc3)cc12
2.7 | > 20 | 5.7 | 4.3 | 1.3 | 0.62 | CCOC(=O)c1nc(NC(=O)c2ccc(F)cc2)nc2nn(CC(C)(C)C)cc12
2.7 | > 20 | 5.7 | 4.3 | 1.3 | 0.62 | CCOC(=O)c1nc(NC(=O)Cc2ccccc2)nc2nn(CC(C)(C)C)cc12
3.5 | 60 | 4.8 | 18.1 | 0.26 | 0.19 | CCOC(=O)c1nc(N)nc2nn(CCc3ccccc3)cc12
2.5 | > 20 | 7.5 | 5.8 | 1.3 | 0.5 | CCOC(=O)c1nc(NC(=O)c2ccc(C(F)(F)F)cc2)nc2nn(CCc3ccccc3)cc12
4.3 | > 10 | 3.3 | 8.6 | 0.4 | 0.5 | CCOC(=O)c1nc(NC(=O)c2ccccc2)nc2nn(C(C)C)cc12
0.6 | > 10 | 2.4 | 10.4 | 0.2 | 0.05 | CCOC(=O)c1nc(NC(=O)Cc2ccccc2)nc2nn(CCc3ccccc3)cc12
4 | > 15 | 5 | 10.4 | 0.48 | 0.38 | CCOC(=O)c1nc(N)nc2nn(CC(C)(C)C)cc12
5 | > 20 | 6.1 | 6.8 | 0.8 | 0.73 | CCOC(=O)c1nc(NC(=O)c2ccc(F)cc2)nc2nn(CCc3ccccc3)cc12
2.8 | > 20 | 2.8 | 5.7 | 0.5 | 0.5 | CCOC(=O)c1nc(NC(=O)c2ccc(F)cc2)nc2nn(C(C)C)cc12
0.6 | > 10 | 8.8 | 13.3 | 0.66 | 0.04 | CCOC(=O)c1nc(NC(=O)Cc2ccccc2)nc2nn(C(C)C)cc12
0.7 | > 20 | 2.3 | 28 | 0.1 | 0.02 | CCOC(=O)c1nc(NC(=O)c2ccc(C)cc2)nc2nn(C(C)C)cc12
0.9 | > 10 | 2.6 | 14 | 0.18 | 0.06 | CCOC(=O)c1nc(N)nc2nn(C(C)C)cc12
